Experimental data of several laboratories.
Each line is one published result; the experiments were not run side by side.
Cell line: PC-3
Observed: cell growth or viability

O=C(Nc1cccc(Cc2ccccc2)c1)C1CCCN(C(=O)c2cccc(-c3ccco3)c2)C1 (stereo not drawn)  inhibition (WST-1; 100 µM): 0%
O=C(CN1C(=O)/C(=C/C2CC2)SC1=S)Nc1ccccc1  inhibition (MTT; 10 µM): 24.1%
COc1ccc(C(=O)/C=C/c2cccc(Br)c2)cc1S(N)(=O)=O  inhibition (SRB; 10 µM): 135%
O=C(Nc1cccc(-c2ccco2)c1)C1CCCN(C(=O)c2cc(C(F)(F)F)cc(C(F)(F)F)c2)C1 (stereo not drawn)  inhibition (WST-1; 100 µM): 0%
O=C(CN1C(=O)/C(=C/c2ccccc2)SC1=S)Nc1ccccc1  inhibition (MTT; 10 µM): 43.8%
COc1ccc(C(=O)/C=C/c2cccc(Cl)c2Cl)cc1S(N)(=O)=O  inhibition (SRB; 10 µM): 95%
O=C(Nc1cccc(Cc2ccccc2)c1)C1CCCN(C(=O)c2cc(C(F)(F)F)cc(C(F)(F)F)c2)C1 (stereo not drawn)  inhibition (WST-1; 100 µM): 0%
COc1ccccc1/C=C/C(=O)c1ccc(OC)c(S(N)(=O)=O)c1  inhibition (SRB; 10 µM): 52%
CC(=O)c1cccc(NC(=O)C2CCCN(C(=O)c3cc(C(F)(F)F)cc(C(F)(F)F)c3)C2)c1 (stereo not drawn)  inhibition (WST-1; 100 µM): 0%
COc1cc(CNC(=O)C[C@H](C)CCC=C(C)C)ccc1OCc1cn(-c2ccc(Cl)cc2)nn1  inhibition (SRB; 10 µM): 28%
O=C(CN1C(=O)/C(=C/c2ccc(Cl)cc2)SC1=S)Nc1ccccc1  inhibition (MTT; 10 µM): 32.3%
COc1ccc(C(=O)/C=C/c2cccnc2)cc1S(N)(=O)=O  inhibition (SRB; 10 µM): 22%
COC(=O)c1cc(-c2cccc(NC(=O)C3CCCN(C(=O)c4cc(C(F)(F)F)cc(C(F)(F)F)c4)C3)c2)co1 (stereo not drawn)  inhibition (WST-1; 100 µM): 0%
O=C(CN1C(=O)/C(=C/c2ccc([N+](=O)[O-])cc2)SC1=S)Nc1ccccc1  inhibition (MTT; 10 µM): 16.6%
COc1ccc(C(=O)/C=C/c2cccc3ccccc23)cc1S(N)(=O)=O  inhibition (SRB; 10 µM): 87%
